{"source": "ChEMBL document CHEMBL4130635", "about": "“2,4-Diaminoquinazolines as Dual Toll-like Receptor (TLR) 7/8 Modulators for the Treatment of Hepatitis B Virus” (J Med Chem, 2018)", "key": {"Plasma [1]": {"tested_on": "Plasma", "test": "Anti-inflammatory activity in C57BL/6J mouse plasma assessed as IL-10 levels at 3 mg/kg, po by multiplex assay (reference value: 120 pg/ml)", "assay_type": "functional", "procedure,_shortened": "(§1)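 Single oral gavage in 20% HP-β-CD to healthy C57BL/6 mice, groups of 15 at 0.3, 1, 3, 10 or 30 mg/kg. Three mice per group sacrificed at 0.5, 1, 2, 4 or 7 h. Plasma and liver cytokines by multiplex, maximum level reported, rounded to nearest multiple of 5.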"}, "Cynomolgus monkey [2]": {"tested_on": "Cynomolgus monkey", "test": "Toxicity in cynomolgus monkey assessed as change in body weight up to 30 mg/kg, po", "assay_type": "organism-based, Macaca fascicularis", "conditions": "in vivo"}, "Cynomolgus monkey [3]": {"tested_on": "Cynomolgus monkey", "test": "Effect on cytokine profile in cynomolgus monkey plasma assessed as IL-15 levels at 1 mg/kg, po after 24 hrs by Luminex assay (reference value: 20 pg/ml)", "assay_type": "functional, Macaca fascicularis", "procedure,_shortened": "(§2)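 Healthy cynomolgus monkeys given single oral doses of 1, 3, 9 and 30 mg/kg, with a 2-week wash-out planned between doses. Systemic cytokine levels in plasma were sampled at 0.5, 1, 2, 4, 9 and 24 h postdose.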"}, "[4]": {"test": "Cmax in Sprague-Dawley rat plasma at 10 mg/kg, po", "assay_type": "ADME, organism-based", "set-up": "dose 10 mg/kg, route oral", "procedure,_shortened": "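Male Sprague-Dawley rats given 10 mg/kg po as a solution. Compound measured in portal vein, systemic plasma and liver. Cmax taken from concentration–time profiles.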"}, "Plasma [5]": {"tested_on": "Plasma", "test": "Proinflammatory activity in C57BL/6J mouse plasma assessed as CXCL-1 levels at 1 mg/kg, po by multiplex assay (reference value: 230 pg/ml)", "assay_type": "functional"}, "Liver [6]": {"tested_on": "Liver", "test": "Anti-inflammatory activity in C57BL/6J mouse liver assessed as IL-10 levels at 3 mg/kg, po by multiplex assay (reference value: 2 pg/g)", "assay_type": "functional", "procedure,_shortened": "as §1"}, "Plasma [7]": {"tested_on": "Plasma", "test": "Proinflammatory activity in C57BL/6J mouse plasma assessed as IL-1beta levels at 1 mg/kg, po by multiplex assay (reference value: 60 pg/ml)", "assay_type": "functional, organism-based"}, "Plasma [8]": {"tested_on": "Plasma", "test": "Effect on cytokine profile in C57BL/6J mouse plasma assessed as IFNgamma levels at 3 mg/kg, po by multiplex assay", "assay_type": "functional, organism-based", "procedure,_shortened": "as §1"}, "Cynomolgus monkey [9]": {"tested_on": "Cynomolgus monkey", "test": "Induction of IFNalpha levels in cynomolgus monkey plasma at 1 mg/kg, po after 24 hrs by ELISA", "assay_type": "functional, Macaca fascicularis", "procedure,_shortened": "as §2"}, "[10]": {"target": "T1, TLR7 and TLR8 (Homo sapiens) (UniProt Q9NYK1+Q9NR97)", "T1 sequence (Q9NR97 whole entry, looked up)": "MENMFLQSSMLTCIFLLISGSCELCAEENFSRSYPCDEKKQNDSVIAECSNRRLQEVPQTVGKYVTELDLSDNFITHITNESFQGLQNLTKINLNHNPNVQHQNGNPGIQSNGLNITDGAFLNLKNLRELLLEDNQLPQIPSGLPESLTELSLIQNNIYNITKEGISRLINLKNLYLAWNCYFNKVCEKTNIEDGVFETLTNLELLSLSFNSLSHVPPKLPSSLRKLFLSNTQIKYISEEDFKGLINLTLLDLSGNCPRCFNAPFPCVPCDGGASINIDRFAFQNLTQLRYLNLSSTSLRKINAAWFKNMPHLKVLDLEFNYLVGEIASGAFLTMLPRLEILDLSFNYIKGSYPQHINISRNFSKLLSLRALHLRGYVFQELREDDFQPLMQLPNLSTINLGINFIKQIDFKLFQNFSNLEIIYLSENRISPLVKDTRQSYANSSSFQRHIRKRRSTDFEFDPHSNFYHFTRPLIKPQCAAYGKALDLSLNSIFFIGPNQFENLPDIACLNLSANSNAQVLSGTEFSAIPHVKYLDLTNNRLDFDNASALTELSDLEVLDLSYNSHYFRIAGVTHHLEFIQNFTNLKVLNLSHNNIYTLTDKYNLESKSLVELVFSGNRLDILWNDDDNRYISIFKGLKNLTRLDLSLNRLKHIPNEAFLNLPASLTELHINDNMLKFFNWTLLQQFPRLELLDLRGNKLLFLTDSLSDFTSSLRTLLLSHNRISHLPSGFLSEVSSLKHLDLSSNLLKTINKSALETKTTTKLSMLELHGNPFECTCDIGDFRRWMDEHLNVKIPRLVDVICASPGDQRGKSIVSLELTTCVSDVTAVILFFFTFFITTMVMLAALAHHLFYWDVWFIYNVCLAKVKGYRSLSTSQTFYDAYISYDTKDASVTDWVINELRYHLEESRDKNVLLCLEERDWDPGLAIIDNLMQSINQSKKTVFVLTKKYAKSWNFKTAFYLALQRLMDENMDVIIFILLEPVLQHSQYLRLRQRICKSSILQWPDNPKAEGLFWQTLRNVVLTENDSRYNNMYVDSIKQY", "T1 sequence (Q9NYK1 whole entry, looked up)": "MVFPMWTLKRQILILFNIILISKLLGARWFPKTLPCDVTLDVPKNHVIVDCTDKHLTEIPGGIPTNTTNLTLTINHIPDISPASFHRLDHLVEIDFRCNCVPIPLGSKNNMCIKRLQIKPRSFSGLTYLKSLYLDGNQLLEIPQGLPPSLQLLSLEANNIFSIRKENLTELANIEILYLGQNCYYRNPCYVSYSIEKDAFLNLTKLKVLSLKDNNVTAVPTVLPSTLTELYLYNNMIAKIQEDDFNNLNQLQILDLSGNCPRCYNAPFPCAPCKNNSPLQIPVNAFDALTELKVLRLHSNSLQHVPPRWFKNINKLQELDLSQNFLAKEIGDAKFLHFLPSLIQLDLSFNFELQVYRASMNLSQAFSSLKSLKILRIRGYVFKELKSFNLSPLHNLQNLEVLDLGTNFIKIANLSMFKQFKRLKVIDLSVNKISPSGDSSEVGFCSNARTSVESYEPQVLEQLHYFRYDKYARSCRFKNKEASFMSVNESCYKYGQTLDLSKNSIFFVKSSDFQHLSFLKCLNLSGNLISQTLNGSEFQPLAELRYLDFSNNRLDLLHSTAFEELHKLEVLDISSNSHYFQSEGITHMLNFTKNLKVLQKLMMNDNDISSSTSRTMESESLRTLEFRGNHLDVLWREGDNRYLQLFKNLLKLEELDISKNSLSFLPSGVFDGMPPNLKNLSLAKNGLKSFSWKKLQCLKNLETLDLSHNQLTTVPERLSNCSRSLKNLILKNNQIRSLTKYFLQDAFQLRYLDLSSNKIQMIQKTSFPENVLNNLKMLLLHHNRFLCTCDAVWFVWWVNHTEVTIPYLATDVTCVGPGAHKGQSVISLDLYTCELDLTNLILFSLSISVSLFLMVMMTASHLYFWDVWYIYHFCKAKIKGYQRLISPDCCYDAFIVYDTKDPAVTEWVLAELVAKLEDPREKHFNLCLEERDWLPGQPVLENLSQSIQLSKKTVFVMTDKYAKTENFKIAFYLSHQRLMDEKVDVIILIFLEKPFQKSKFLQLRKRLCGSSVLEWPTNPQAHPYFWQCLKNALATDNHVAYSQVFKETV", "test": "Agonist activity at TLR7/8 in human PBMCs co-cultured with primary human hepatocytes infected with HBV genotype C for 12 days assessed as increase in MIP-1alpha levels up to 5 uM measured after 42 days"}, "Mus musculus": {"tested_on": "Mus musculus", "test": "Toxicity in C57BL/6J mouse at 30 mg/kg, po after 1 to 2 hrs […]", "assay_type": "organism-based", "conditions": "in vivo"}, "[11]": {"test": "Solubility of the compound in FeSSIF", "assay_type": "physicochemical"}, "Plasma [12]": {"tested_on": "Plasma", "test": "Upregulation of IP-10 mRNA expression levels in C57BL/6J mouse plasma at 3 mg/kg, po by RT-qPCR analysis (reference value: 1)", "assay_type": "functional"}, "[13]": {"test": "Cmax in C57BL/6J mouse plasma at 10 mg/kg, po by LC-MS analysis", "assay_type": "ADME, organism-based", "set-up": "dose 10 mg/kg, route oral", "procedure,_shortened": "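Healthy C57BL/6 mice, groups of 15, given a single oral dose (0.3, 1, 3, 10 or 30 mg/kg) in 20% HP-β-CD. Blood drawn at 0.5 h. Three mice per group sacrificed at 0.5, 1, 2, 4 or 7 h, and compound in plasma and liver measured by LC−MS. Values rounded to whole numbers.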"}, "Cynomolgus monkey [14]": {"tested_on": "Cynomolgus monkey", "test": "Proinflammatory activity in cynomolgus monkey plasma assessed as IL-6 levels at 1 mg/kg, po after 24 hrs by Luminex assay (reference value: 80 pg/ml)", "assay_type": "functional, Macaca fascicularis"}, "Plasma [15]": {"tested_on": "Plasma", "test": "Proinflammatory activity in C57BL/6J mouse plasma assessed as IL-6 levels at 30 mg/kg, po by multiplex assay (reference value: 505 pg/ml)", "assay_type": "functional"}, "Cynomolgus monkey [16]": {"tested_on": "Cynomolgus monkey", "test": "Plasma concentration in cynomolgus monkey at 30 mg/kg, po by LC-MS analysis", "assay_type": "ADME, organism-based, Macaca fascicularis", "conditions": "in vivo"}, "Cynomolgus monkey [17]": {"tested_on": "Cynomolgus monkey", "test": "Toxicity in cynomolgus monkey assessed as clinical observation changes up to 30 mg/kg, po", "assay_type": "organism-based, Macaca fascicularis", "conditions": "in vivo"}, "Liver [18]": {"tested_on": "Liver", "test": "Proinflammatory activity in C57BL/6J mouse liver assessed as IL-1beta levels at 3 mg/kg, po by multiplex assay", "assay_type": "functional"}, "Plasma [19]": {"tested_on": "Plasma", "test": "Induction of IFNalpha levels in C57BL/6J mouse plasma at 1 mg/kg, po by ELISA", "assay_type": "functional"}, "[20]": {"test": "Stability in dog hepatocytes assessed compound turnover at 1 uM after 60 mins", "assay_type": "ADME, cell-based, Canis lupus familiaris, Hepatocyte", "conditions": "read-out: Drug metabolism"}, "[21]": {"test": "Intrinsic clearance in mouse liver microsomes assessed per mg protein at 1 uM up to 60 mins", "assay_type": "ADME, microsome", "conditions": "read-out: CLH"}, "[22]": {"test": "Tmax in Sprague-Dawley rat liver at 10 mg/kg, po", "assay_type": "ADME, organism-based"}, "Cynomolgus monkey [23]": {"tested_on": "Cynomolgus monkey", "test": "Effect on cytokine profile in cynomolgus monkey plasma assessed as IL-12P70 levels at 1 mg/kg, po after 24 hrs by Luminex assay (reference value: 2.17 pg/ml)", "assay_type": "functional, organism-based", "conditions": "Macaca fascicularis", "procedure,_shortened": "as §2"}, "Cynomolgus monkey [24]": {"tested_on": "Cynomolgus monkey", "test": "Toxicity in cynomolgus monkey assessed as induction of emesis at 30 mg/kg, po after 1 hr postdosing", "assay_type": "organism-based, Macaca fascicularis", "conditions": "in vivo"}, "Liver [25]": {"tested_on": "Liver", "test": "Effect on cytokine profile in C57BL/6J mouse liver assessed as IL-12p70 levels at 30 mg/kg, po by multiplex assay (reference value: 5 pg/g)", "assay_type": "functional", "procedure,_shortened": "as §1"}, "TK6": {"tested_on": "TK6", "test": "Genotoxicity in human TK6 cells by in vitro micronuleus test", "assay_type": "toxicity, cell-based", "procedure,_shortened": "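In vitro micronucleus test in TK-6 cells.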"}, "Cynomolgus monkey [26]": {"tested_on": "Cynomolgus monkey", "test": "Activation of Kupffer cells in cynomolgus monkey liver at 30 mg/kg, po after 72 hrs by CD68 staining-based immunohistochemical analysis", "assay_type": "functional, organism-based", "conditions": "Macaca fascicularis", "procedure,_shortened": "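Three 2.5-year-old male naive cynomolgus monkeys were dosed orally at 30 mg/kg and euthanized 72 h later. FFPE liver sections were stained for CD68 by IHC, alongside sections from unrelated control animals. Positive cells were counted over a 30 mm² area and expressed per mm². Statistics used a one-tailed t test with Welch correction.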"}, "Plasma [27]": {"tested_on": "Plasma", "test": "Proinflammatory activity in C57BL/6J mouse plasma assessed as TNFalpha levels at 0.3 mg/kg, po by multiplex assay (reference value: 70 pg/ml)", "assay_type": "functional, organism-based"}, "Liver [28]": {"tested_on": "Liver", "test": "Proinflammatory activity in C57BL/6J mouse liver assessed as TNFalpha levels at 0.3 mg/kg, po by multiplex assay (reference value: 15 pg/g)", "assay_type": "functional"}, "[29]": {"test": "AUC (0 to last) in cynomolgus monkey plasma at 1 mg/kg, po by LC-MS analysis", "assay_type": "ADME, organism-based, Macaca fascicularis", "set-up": "dose 1 mg/kg, time 0 - last, route oral", "procedure,_shortened": "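Healthy cynomolgus monkeys received single oral doses of 1, 3, 9 and 30 mg/kg, with a 2-week wash-out between doses. Systemic compound concentrations were measured by LC–MS at 0.25, 0.5, 1, 2, 4, 8 and 24 h postdose.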"}, "Plasma [30]": {"tested_on": "Plasma", "test": "Anti-inflammatory activity in C57BL/6J mouse plasma assessed as IL-10 levels at 30 mg/kg, po by multiplex assay (reference value: 120 pg/ml)", "assay_type": "functional", "procedure,_shortened": "as §1"}, "[31]": {"target": "T1, TLR7 and TLR8 (Homo sapiens)", "test": "Agonist activity at TLR7/8 in human PBMCs co-cultured with primary human hepatocytes infected with HBV genotype C for 12 days assessed as increase in VEGF levels up to 5 uM measured after 42 days"}, "Cynomolgus monkey [32]": {"tested_on": "Cynomolgus monkey", "test": "Activation of monocytes in cynomolgus monkey plasma assessed as upregulation of MCP1 levels at 3 mg/kg, po after 24 hrs by Luminex assay (reference value: 385 pg/ml)", "assay_type": "functional, Macaca fascicularis"}}, "note": "Activity calls are given as the source filed them. No cut-off for these calls is given here.", "data": [{"smiles": "CCC[C@@H](CCO)Nc1nc(N)nc2c(F)cccc12", "values": [{"measurement": "Activity", "setting": "Plasma [1]", "result": 1115, "unit": "pg/mL"}, {"measurement": "Activity", "setting": "Cynomolgus monkey [2]", "result": "Non-Toxic"}, {"measurement": "Activity", "setting": "Cynomolgus monkey [3]", "result": 20, "unit": "pg/mL"}, {"measurement": "Cmax", "setting": "[4]", "result": 16, "unit": "ng/mL"}, {"measurement": "Activity", "setting": "Plasma [5]", "result": 2155, "unit": "pg/mL"}, {"measurement": "Activity", "setting": "Liver [6]", "result": 1355, "unit": "pg/g"}, {"measurement": "Activity", "setting": "Plasma [7]", "result": "Below limit of detection"}, {"measurement": "Activity", "setting": "Plasma [8]", "result": "Below limit of detection"}, {"measurement": "Activity", "setting": "Cynomolgus monkey [9]", "result": 3465, "unit": "pg/mL"}, {"measurement": "Activity", "setting": "[10]", "result": "Active"}, {"measurement": "Activity", "setting": "Mus musculus", "result": "Toxic"}, {"measurement": "solubility", "setting": "[11]", "result": "> 4000", "unit": "µg/mL"}, {"measurement": "fold change (FC)", "setting": "Plasma [12]", "result": 2485}, {"measurement": "Cmax", "setting": "[13]", "result": 148, "unit": "ng/mL"}, {"measurement": "Activity", "setting": "Cynomolgus monkey [14]", "result": 75, "unit": "pg/mL"}, {"measurement": "Activity", "setting": "Plasma [15]", "result": ">10000", "unit": "pg/mL"}, {"measurement": "Cp", "setting": "Cynomolgus monkey [16]", "result": 160, "unit": "ng/mL"}, {"measurement": "Activity", "setting": "Cynomolgus monkey [17]", "result": "Non-Toxic"}, {"measurement": "Activity", "setting": "Liver [18]", "result": 22925, "unit": "pg/g"}, {"measurement": "Activity", "setting": "Plasma [19]", "result": 180, "unit": "pg/mL"}, {"measurement": "metabolised at 1 h, 1 µM", "setting": "[20]", "result": 77, "unit": "%"}, {"measurement": "microsomal CLint at 1 µM", "setting": "[21]", "result": 100, "unit": "µL/min/mg"}, {"measurement": "Tmax", "setting": "[22]", "result": 30, "unit": "min"}, {"measurement": "Activity", "setting": "Cynomolgus monkey [23]", "result": "Below limit of detection"}, {"measurement": "Activity", "setting": "Cynomolgus monkey [24]", "result": "Toxic"}, {"measurement": "Activity", "setting": "Liver [25]", "result": 2340, "unit": "pg/g"}, {"measurement": "Activity", "setting": "TK6", "result": "Non-Toxic"}, {"measurement": "Activity", "setting": "Cynomolgus monkey [26]", "result": "Active"}, {"measurement": "Activity", "setting": "Plasma [27]", "result": "Below limit of detection"}, {"measurement": "Activity", "setting": "Liver [28]", "result": 1945, "unit": "pg/g"}, {"measurement": "AUC(0-t)", "setting": "[29]", "result": 75, "unit": "ng·h/mL"}, {"measurement": "Activity", "setting": "Plasma [30]", "result": 5170, "unit": "pg/mL"}, {"measurement": "Activity", "setting": "[31]", "result": "Active"}, {"measurement": "Activity", "setting": "Cynomolgus monkey [32]", "result": 7720, "unit": "pg/mL"}]}]}
